Measured values taken from the EternaBench riboswitch data.

Tested on: MS2 coat protein
Test: apparent Kd, MS2 coat protein; higher = weaker binding; RNA-MaP array; FMN 200 µM where present
In short: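 Binding was read on Illumina sequencing-chip clusters where stalled E. coli RNA polymerase had transcribed each design. A titration of SNAP-549-labelled MS2 coat protein began at 0.7 or 1.5 nM and doubled to 3 µM, once without ligand and once with constant ligand, in 100 mM Tris-HCl pH 7.5, 80 mM KCl, 4 mM MgCl2, BSA, DTT, yeast tRNA and Tween-20. The apparent Kd is the median of filtered per-cluster binding-curve fits, based on green signal normalised to red-channel RNA signal and control-cluster median Fmax.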

[1] = designed as: OFF switch for flavin mononucleotide, no ligand
[2] = ligand present: flavin mononucleotide, designed as: OFF switch for flavin mononucleotide
[3] = designed as: ON switch for flavin mononucleotide, no ligand
[4] = ligand present: flavin mononucleotide, designed as: ON switch for flavin mononucleotide

Row | Sequence | apparent Kd [1] [nM] | apparent Kd [2] [nM] | apparent Kd [3] [nM] | apparent Kd [4] [nM]
1 | UUUUAACAUGAGGAUCACCCAUGUGAGGAUAUCGAAAUUUAUAUUAAUAUUAAUAAAUCGAGAAGGCACAUUUU | 117 | 127 |  | 
2 | AAUUGACACGUAGGAUAUCGCUCUUAAUUAACACGAGAAGGACGUACAUGAGGAUCACCCAUGUUAAAUGGUGUAGAUUAGUUG | 219 | 599 |  | 
3 | UAAUCUCAGAUAGGAUAUAUAGGAUGAUUUAAGACCGAACAUGAGGAUCACCCAUGUGAUUAUUUGUAGAAGGAUCAAUGACCC |  |  | 72.4 | 79.2
4 | UCCGCCAAAGGAUAUACUGGGCGUUAAAAUCCUCUUAAAAGACAUGAGGAUCACCCAUGUAGAAGGUUGAGGAA | 209 | 575 |  | 
5 | UGAGUAGCGAAACAACGCACAUGAGGAUCACCCAUGUCUACACAGGAUAUGCGACGCUCCAGUUAGCAGAAGGGUGAACUCAAA |  |  | 36.4 | 89.7
6 | GUUAUAAUUGAAGGAUAUCUAUAUCCAACAUGAGGAUCACCCAUGUUGAGGAUCACCCAUGUAAAGGAGAAGGUUAAUUAUAAU |  |  | 84.2 | 25.2
7 | CCUAAGCGAAUCAAGAUGGAUAGAACAUGAGGAUCACCCAUGUAGGAUAUGCUACACAAAGUGUAGCAGAAGGACAAGCUUAGG | 25.9 | 40.5 |  | 
8 | AAGGUGAGAGGAUAUACAUGAGGAUCACCCAUGUGCCGGCCCUCCACAUAUGCCUUGUGUAGAAGGCUCCCGAA | 14.5 | 14.9 |  | 
9 | CAGGGUCGUAUUCAGCCCGUCCACAUGAGGAUCACCCAUGUCAAGGAUAUAGAUUAAAAUACAAGCUAGAAGGUGACGCUGGGU | 14.3 | 42.6 |  | 
10 | AAGGACUGAAUAAAUAACUCAAAUACAUGAGGAUCACCCAUGUAGGAUAUCGUCAGGAAUACUGACGAGAAGGACAUACAGUCC | 14 | 20.2 |  | 
11 | ACGACGAAAGUCGAACGAUGAUCGAGAAGGACAUGAGGAUCACCCAUGUUCCGUGUAACACGCAUGUAGGAUAUCGAUCAUCGA | 5.17 | 11.4 |  | 
12 | AGCGCCAUCGUGAGAUGGCGUAUUACAUGAGGAUCACCCAUGUAGGAUAUCGAUUGCUUUGCAGUCGAGAAGGACAUGUUCUUG | 51.5 | 91.7 |  | 
13 | GCCGAACAUGAGGAUCACCCAUGUCUGGGUAAUUAAGGAUAUGGGAAGGCUUUGCCGUGGCCAGAAGGUGGUUAUC |  |  | 171 | 108
14 | CAAAGGUGAGGAUAUACAUAACUAUGACGAAAGUCAUAAACACAUGAGGAUCACCCAUGUAGAAGGCACCACAA | 26.3 | 37.9 |  | 
15 | GGAUGCCGCUCAGGAUAUGUGGGUUGUCUAGUAUUUAGAUUCCACAUGAGGAUCACCCAUGUAACACAGAAGGGAGAUGGUGAU |  |  | 214 | 22.7
16 | GCGUUUUAUGCAGGAUAUUGUAAUUUAUUACUACAAGAAGGGCAAUACAUGAGGAUCACCCAUGUCAGCAUGGUUUUUAAGUUC | 20.4 | 25.9 |  | 
17 | UUUAAUUAGUAGAAGGACGGAGAGUAAGAAGUCGUAGGAUAUACAUAAGACAUGAGGAUCACCCAUGUGUGUAUGUUGGGUAGG | 6.57 | 7.72 |  | 
18 | UUUUUGAAGCUUCGUUAAUACAGUUAGGAUAUGAGAGACAUGAGGAUCACCCAUGUGCAUGUUGAUUAGAAGGAACAACUAUCU | 20.1 | 17.4 |  | 
19 | UGCAGACGAGGAUAUGAUGUCAUAGACAUGAGGAUCACCCAUGUGAUCAAUUAAUUAAGAUCAGAAGGCGUCUGCA | 315 | 218 |  | 
20 | UAAAUGUGAGGAUAUUCGAUUAACUCGGAGACGAGUUGAUCGGAGAAGGCACAUGAGGAUCACCCAUGUUCCUU | 24.8 | 232 |  | 
21 | UUCAUGUGAGGAUAUCAGUAGUAAAAAAAUAAAAUUACUACUGAGAAGGCACAUGAGGAUCACCCAUGUCCUUC | 62.5 | 40.8 |  | 
22 | UGUCGGAGCAGAGGAUAUUACAUGAGGAUCACCCAUGUAUGAACGAAUAGCUGGAAACAGCAAUGUAAGAAGGCUGCUCCGACA | 6 | 10.4 |  | 
23 | GUAUAUAUGAGGUAGGAUAUCCAAAAUAAAACAUGAGGAUCACCCAUGUAAAUAAAUAAUAAAUGGGAGAAGGACCACAUAUAUAC |  |  | 30.8 | 13.8
24 | UCUUAUCUAGGAUAUCCACCUCCUCACAUGAGGAUCACCCAUGUGCAGAACAACGGUCUCGGAGAAGGAGGUAUUG | 25.9 | 25.3 |  | 
25 | AGCUGUGGCCGAGGAUAUCACGAACCAUGGAAAACCAUGGAACUCAUACAUGAGGAUCACCCAUGUGAGAAGGCGGUCUCAGCA | 34.1 | 29.6 |  | 
26 | UGAUAGGACAGAGGAUAUACGUCCUAGAGAUACUAGGAAAGUUUCCUCACAUGAGGAUCACCCAUGUAGAAGGCUGUCCUAUCU | 19 | 472 |  | 
27 | GAAUAGGCAGGAUAUACAUGAGGAUCACCCAUGUGCCGGCGAAAGGUACGUUCGAAAGGUAGAAGGGCCUAAAC | 78.6 | 288 |  | 
28 | AAAAAACAUGAGGAUCACCCAUGUGAGGAUAUAGGAAAAAAAAAAAAAAAAAAAAAAACUAGAAGGCACAAAAA | 55.4 | 74.6 |  | 

Row | Sequence | apparent Kd [1] [nM] | apparent Kd [2] [nM] | apparent Kd [3] [nM] | apparent Kd [4] [nM]
29 | CACCGCGACAAUGCGGUGUCACAUGAGGAUCACCCAUGUUCACAGGAUAUGCGAUAGCCAACGAAGCAGAAGGGUGAUUACUUA |  |  | 32.3 | 172
30 | AAAGUGUGAAGCAGGGUGCUACAUGAGGAUCACCCAUGUCGGAGAAGGGCGCCGUUUCGCAGGGUGUAGGAUAUCUGGCGUGCA | 132 | 109 |  | 
31 | UUAAUCAUGUAGAAGGACGGAUAUUAAGAGAACGUAGGAUAUACAGAAGACAUGAGGAUCACCCAUGUGAACAUGGUACAUAGG | 241 | 62.5 |  | 
32 | GUGUAGCAAGGAUAUACAUGAGGAUCACCCAUGUGAAUAAGAUAGAAUAAGAUAAAGUGUAGAAGGUGUAGUGU | 35.3 | 35.7 |  | 
33 | GGUACCAUCACAGGAUAUGCUAUCCUUUGGGUAGCAGAAGGGUGUAACAUGAGGAUCACCCAUGUGGUGCCAGGGCGUGAGCCC |  |  | 496 | 49.9
34 | UCCUUACAUGAGGAUCACCCAUGUCAGGAUAUCUCCACACUGCGCUUGCGCAGUGUAUAGAGAAGGGACGGGCU | 34.2 | 26.2 |  | 
35 | UAUUUGUGAGGAUAUGAGUCGUAGAACAAUAGUACUACGUCUCAGAAGGUACAUGAGGAUCACCCAUGUUCCUC | 19 | 28 |  | 
36 | AAAAAGUCAGGAUAUUCGGAAGGGAAAGCGCAAACCCAACCGAAGAAGGGACAUGAGGAUCACCCAUGUAAAAA | 26.7 | 39 |  | 
37 | AAAACGAUGUGAGGAUAUCACCGCUGUGACGGCUGAGAAGGCACAUGAGGAUCACCCAUGUGCAGGCGUGUGUGGGUAAUCCUA | 109 | 94.8 |  | 
38 | UUUGUUGUUGUGAGGAUAUCGUUGAUUUUUUGAAACGAGAAGGCACAUGAGGAUCACCCAUGUUUGUUGUUGGU | 66.2 | 248 |  | 
39 | GCUAAGCGAAUCAAGAUGGAUAGAACAUGAGGAUCACCCAUGUAGGAUAUGCUACACAAAGUGUAGCAGAAGGACAAGCUUAGC | 19.9 | 33.5 |  | 
40 | CAGCUCUGAGGAUAUCCACCCUCGUACAUGAGGAUCACCCAUGUUUCCCUCUGGGCUUUCGGAGAAGGCAGGUAUC | 59.1 | 55.3 |  | 
41 | GGGCUGCGACGCAGCCCAACAAAACAUGAGGAUCACCCAUGUCAGGAUAUACCGAUGCAGCAUCUGUAGAAGGGACAGAUCCAA | 90.4 | 92.4 |  | 
42 | UGUGUUAUCGGAGGAUAUCGAUAUCAAACAUGAGGAUCACCCAUGUUGAGGAUCACCCAUGUCUACGAGAAGGCCGGCGUACUC |  |  | 45.2 | 50.6
43 | AAAUUAAGAUGAGGAUAUUGACAUGAGGAUCACCCAUGUAUUUGGGAAUGUUUACUGAAUUCUUACAAGAAGGUAUACGAACUU | 206 | 134 |  | 
44 | AGAAAUUAGUGAGGAUAUGCAUAAUAUUUAGCUGCAGAAGGCACGGACCACAAGACAUGAGGAUCACCCAUGUGGAAUAUAGAU | 20.1 | 23.4 |  | 
45 | AGUUCCUCCGCAGGAUAUGUGCUCUUUAUCACAUGAGGAUCACCCAUGUCAGCCGAAACGGCGAGACAGAAGGGUGGUGGUGCC |  |  | 213 | 169
46 | GGUGGACAUGAGGAUCACCCAUGUGAGGAUAUCGGCUGGCUAGCGGCUGACGGCUGCUCGAGAAGGCGCAUUGU | 65.8 | 84.9 |  | 
47 | GGCUUAAACACAGGAUAUGGCCUUAGAGUGAGGCCAGAAGGGUGAAGUUCUCAUACAUGAGGAUCACCCAUGUCAAGGAGGCUA |  |  | 857 | 201
48 | UUAUACGCUGAGGAUAUUAUCACUGAGAGGUGAUGAGAAGGCGGUACAUGAGGAUCACCCAUGUCUAUGGGCAG | 282 | 240 |  | 
49 | GGAUUACAUGAGGAUCACCCAUGUGAGGAUAUCGAUGUCCUCAAUGAAGUGCGGGACUCGAGAAGGCACUUGGA | 78.5 | 108 |  | 
50 | GUGGCGGCCACAGGAUAUACCCGCGGUAGCCUGGUAGAAGGGUGGUCUCUCAGUCACAACAUGAGGAUCACCCAUGUAGAAAUC |  |  | 25.8 | 35.5
51 | UAUGUGUCAGGAUAUUAGUAGUAAAUAAAUAAAAUUAUUACUGAGAAGGGACAUGAGGAUCACCCAUGUGCCUC | 32.8 | 354 |  | 
52 | GGUCCACAUGAGGAUCACCCAUGUUAGGAUAUCUCGCCCGAGCCCAUAUGGGCCAGGCAGAGAAGGAAUGUGAA | 23.7 | 23.5 |  | 
53 | UGAUAAUACGUCAGGAUAUGCGUCAUAGAGAAGUGGUAGAAGGGACAUGAGGAUCACCCAUGUUUUGGGUUAUA | 132 | 93.5 |  | 
54 | GACUGAUUGUAGAAGGUACUUGACUAUAUAUUUUAUUCAUAUAGACAUGAGGAUCACCCAUGUAGUAAGGAUAUACUUUUAACA |  |  | 9.31 | 6
55 | UAUUACAGAUAAGGAUAUCGACAUGAGGAUCACCCAUGUAUUUGGGAAUGUUUACUGAAUUCUUACGAGAAGGUAUACGUACUU | 154 | 118 |  | 
